Laboratory results: ChEMBL document CHEMBL3763072, “Structure activity relationship studies on chemically non-reactive glycine sulfonamide inhibitors of diacylglycerol lipase” (Bioorg Med Chem, 2016)
The source made the active and inactive calls. No cut-off for these calls is given here.

What was measured:
[1] = target: T1, Diacylglycerol lipase-alpha (Homo sapiens, UniProt Q9Y4D2); test: Inhibition of full length human C-terminal HA-tagged DAGLalpha expressed in HEK293 cells using DAG as substrate assessed as reduction in intracellular 2-AG level incubated for 20 mins by LC-MS analysis; assay type: cell-based
T1 sequence (Q9Y4D2 whole entry): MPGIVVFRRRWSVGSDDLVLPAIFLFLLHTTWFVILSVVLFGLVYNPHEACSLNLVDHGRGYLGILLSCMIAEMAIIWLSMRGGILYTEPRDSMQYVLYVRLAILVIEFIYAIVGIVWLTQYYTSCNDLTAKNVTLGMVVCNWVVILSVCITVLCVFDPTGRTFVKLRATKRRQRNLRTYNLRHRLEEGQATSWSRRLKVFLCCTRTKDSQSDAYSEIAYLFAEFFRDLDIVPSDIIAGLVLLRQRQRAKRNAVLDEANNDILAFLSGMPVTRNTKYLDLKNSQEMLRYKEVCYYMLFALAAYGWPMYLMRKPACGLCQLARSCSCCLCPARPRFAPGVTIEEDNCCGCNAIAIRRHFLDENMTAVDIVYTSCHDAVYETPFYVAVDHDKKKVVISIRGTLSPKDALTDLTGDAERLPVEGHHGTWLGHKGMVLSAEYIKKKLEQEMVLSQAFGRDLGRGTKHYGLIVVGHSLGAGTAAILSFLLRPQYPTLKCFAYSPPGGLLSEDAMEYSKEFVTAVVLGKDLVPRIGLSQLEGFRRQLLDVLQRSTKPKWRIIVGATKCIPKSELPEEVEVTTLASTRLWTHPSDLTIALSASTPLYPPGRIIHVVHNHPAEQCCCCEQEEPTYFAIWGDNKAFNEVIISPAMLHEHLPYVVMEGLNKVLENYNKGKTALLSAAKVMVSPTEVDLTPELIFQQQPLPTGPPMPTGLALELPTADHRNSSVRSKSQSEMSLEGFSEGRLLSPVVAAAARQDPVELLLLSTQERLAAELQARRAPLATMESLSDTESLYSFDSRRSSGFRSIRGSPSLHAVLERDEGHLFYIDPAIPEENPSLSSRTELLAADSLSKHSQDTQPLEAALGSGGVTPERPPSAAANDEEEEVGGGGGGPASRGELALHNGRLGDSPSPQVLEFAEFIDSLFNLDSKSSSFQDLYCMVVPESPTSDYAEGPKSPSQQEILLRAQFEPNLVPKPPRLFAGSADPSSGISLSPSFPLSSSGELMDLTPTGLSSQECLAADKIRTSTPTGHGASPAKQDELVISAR

[2] = target: T1, Diacylglycerol lipase-alpha; test: Inhibition of full length human C-terminal HA-tagged DAGLalpha expressed in HEK293 cell membrane using DAG as substrate incubated for 20 mins by LC-MS analysis; assay type: cell-based
Procedure, shortened: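 Cell-free DAGL-α enzyme assay run at pH 6.5. IC50 values are reported, with replicate counts (n) given per value.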

[3] = target: T2, Diacylglycerol lipase-alpha (Homo sapiens) (UniProt Q9Y4D2); test: Ratio of IC50 for full length human C-terminal HA-tagged DAGLalpha expressed in HEK293 cells assessed as reduction in intracellular 2-AG level to IC50 for full length human C-terminal HA-tagged DAGLalpha expressed in HEK293 cell membrane; assay type: cell-based
T2 sequence (whole entry): T1 sequence (Q9Y4D2 whole entry)

[4] = target: T3, Monoglyceride lipase (Homo sapiens) (UniProt Q99685); test: Inhibition of MAGL (unknown origin) at 30 uM
T3 sequence (whole entry): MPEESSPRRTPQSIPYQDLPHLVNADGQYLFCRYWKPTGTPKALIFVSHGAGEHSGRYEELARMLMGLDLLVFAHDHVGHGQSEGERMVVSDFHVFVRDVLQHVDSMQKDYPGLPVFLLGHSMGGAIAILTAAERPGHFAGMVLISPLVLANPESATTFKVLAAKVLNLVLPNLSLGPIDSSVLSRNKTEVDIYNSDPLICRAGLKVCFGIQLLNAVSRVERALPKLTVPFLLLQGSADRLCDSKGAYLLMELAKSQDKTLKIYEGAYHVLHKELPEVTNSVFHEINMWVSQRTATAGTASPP

[5] = Metabolic stability in human liver microsomes assessed as residual compound at 3 uM preincubated for 2 mins followed by NADPH addition measured after 10 mins by LC-MS analysis; assay type: ADME; settings: read-out: Stability
[6] = Metabolic stability in rat liver microsomes assessed as residual compound at 3 uM preincubated for 2 mins followed by NADPH addition measured after 10 mins by LC-MS analysis; assay type: ADME; settings: read-out: Stability
[7] = Metabolic stability in mouse liver microsomes assessed as residual compound at 3 uM preincubated for 2 mins followed by NADPH addition measured after 10 mins by LC-MS analysis; assay type: ADME; settings: read-out: Stability

IC50 [2]	inhibition [4]	remaining at 10 min, 3 µM [5]	remaining at 10 min, 3 µM [6]	remaining at 10 min, 3 µM [7]	Compound	further results
19 nM	–	–	–	–	C[C@H](c1ccc(-c2ccc(Cl)cc2Cl)cc1)N(CC(=O)O)S(=O)(=O)c1ccc(OC(F)F)cc1	IC50 [1]: 100 nM; Ratio IC50 [3]: 5
30 nM	–	–	–	–	O=C(O)CN(Cc1ccc(-c2ccc(Cl)cc2Cl)cc1)S(=O)(=O)c1ccc(OC(F)F)cc1	–
–	inactive	78%	100%	100%	O=C(O)CN(C1(c2ccc(-c3ccccc3OC(F)(F)F)cc2)CCC1)S(=O)(=O)c1ccc(OC(F)F)cc1	–
510 nM	–	–	–	–	O=C(O)CN(C1(c2cccc(-c3cc(Cl)cc(Cl)c3)c2)CCC1)S(=O)(=O)c1ccccc1Cl	–
–	–	77%	67%	87%	CC1(C)CCc2cc(S(=O)(=O)N(CC(=O)O)Cc3cccc(-c4ccccc4)c3)ccc2O1	–
–	inactive	–	–	–	O=C(O)CN(C1(c2cccc(-c3ccc(Cl)cc3Cl)c2)CCC1)S(=O)(=O)c1ccc(Cl)c(Cl)c1	–
